Screening results (PubChem BioAssay)
MC4R barr agon: activates human MC4R beta-arrestin recruitment | U2OS MC4R beta-arrestin complementation, luminescence; percent of melanotan II response, DMSO zero | 360,000 compounds, 0.98% hits | AID 540308 | activation, % at 8.9 µM;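 active = activation above a per-plate cutoff, the mean activation of sample wells on that plate plus 3 SD, cut at about 8% in these data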
Target sequence (P32245 whole entry, looked up): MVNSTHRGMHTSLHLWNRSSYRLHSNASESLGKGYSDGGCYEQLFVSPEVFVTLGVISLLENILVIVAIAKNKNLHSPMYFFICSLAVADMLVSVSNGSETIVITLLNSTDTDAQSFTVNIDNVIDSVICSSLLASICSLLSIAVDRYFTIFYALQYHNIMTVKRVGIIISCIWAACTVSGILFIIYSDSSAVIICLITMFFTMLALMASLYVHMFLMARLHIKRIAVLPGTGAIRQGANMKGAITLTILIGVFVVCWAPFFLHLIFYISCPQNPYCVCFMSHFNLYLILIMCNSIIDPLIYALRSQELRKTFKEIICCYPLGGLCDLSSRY
TAG inh: reduces triacylglycerol accumulation in H9c2 cells; Nile Red lipid (TAG) fluorescence; cells loaded with 200 µM oleic acid; 230,000 compounds, 0.66% hits; inhibition, % at 12.5 µM;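 active = pattern-corrected inhibition of lipid staining of at least 50% with the nuclear-stain viability signal not falling by more than 50%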
MC4R antag cAMP: human MC4R antagonism in cAMP assay; P32245; MC4R-expressing cells, MTII-stimulated cAMP, LANCE TR-FRET; inhibition, % at 6.5 µM; 360,000 compounds, 0.48% hits; AID 540295;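 active = inhibition above its plate's cutoff, the mean of tested wells on that plate plus 3 SD, cut at about 29% in these data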
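Assay system: U2OS cells stably expressing human melanocortin 4 receptor (MC4R) / Dosing: 6.5 µM / Timing: compound 30 min, challenge 1 h, detection 1 h / Measured by: Eu-cAMP/anti-cAMP TR-FRET, emission 671 nm / Replicates: singlicate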
Efflux pump inh: inhibitors of Candida antifungal efflux pumps expressed in yeast; S. cerevisiae Candida pump triplex, Nile Red efflux; inhibition, % at 10 µM; 330,000 compounds, 0.44% hits;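 active = plate passing quality check with inhibition over a set limit, or well fluorescence over plate mean plus 4 SD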;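 note: Nile Red retained in pooled yeast measured as flow cytometry median fluorescence; higher means more Nile Red kept so more efflux inhibition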
Calb FLC: C. albicans growth modulation with fluconazole; C. albicans CaCi-2 + fluconazole, Alamar Blue growth, 48 h; growth inhibition, % (concentration not given with the values); 300,000 compounds, 0.57% hits;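 active = growth inhibition above about 58% in most replicates, limit read from the data, passing the limit was not always enough; inconclusive = exactly half the replicates above a set limit; inactive = most replicates below a set limit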;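 note: all wells also contain fluconazole at 8 µg/ml as a sub-toxic cotreatment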
GalR3 antag: human GalR3 antagonism. inhibition, % at 3 µM. 360,000 compounds, 0.44% hits. O60755. HEK293 GalR3-CNG cAMP membrane potential fluorescence; galR3 body fused to GalR1 C-terminus. AID 651719;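 active = inhibition above the screen-wide average plus 3 SD, cut at about 13% in these data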;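 note: forskolin and galanin both at EC90 stimulate the cells; cAMP rise reported by CNG channel membrane potential dye signal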
Target sequence (O60755 1-299 limits assumed): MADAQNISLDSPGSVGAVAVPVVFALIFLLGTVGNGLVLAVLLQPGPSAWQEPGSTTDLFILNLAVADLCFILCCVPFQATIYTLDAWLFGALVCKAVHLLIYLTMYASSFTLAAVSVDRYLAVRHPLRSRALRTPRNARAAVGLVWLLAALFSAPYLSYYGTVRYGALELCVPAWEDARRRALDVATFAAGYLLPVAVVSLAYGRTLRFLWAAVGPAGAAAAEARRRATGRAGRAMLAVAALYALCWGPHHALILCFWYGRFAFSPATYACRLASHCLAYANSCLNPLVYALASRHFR
GalR3 antag conf: GalR3 (human) antagonism, confirmation; shares compounds with GalR3 antag; HEK293 GalR3 CNG cAMP biosensor, membrane potential fluorescence; galR3 fused to GalR1 carboxy tail; challenged with forskolin and galanin at EC90; inhibition, % at 3 µM; 1,600 compounds, 59% hits; AID 652245;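 active = inhibition above the primary screen's cutoff, the mean inhibition of all screened compounds plus 3 SD, cut at about 13% in these data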
CNG parental: parental cell agonism counter-screen for GalR3 antagonists; AID 652268; activation, % at 3 µM; 1,600 compounds, 10% hits; HEK293-CNG parental cells, cAMP membrane potential fluorescence; normalised: DMSO wells 0%, forskolin wells 100%; shares compounds with GalR3 antag; in the data active = activation above about 1.3%
Numbers stand for hits; i = inactive; ? = inconclusive; nt = no result shown. Compounds with a hit are over-represented: about 2.9% of the library has one in this group of screens.

SMILES	MC4R barr agon	TAG inh	MC4R antag cAMP	Efflux pump inh	Calb FLC	GalR3 antag	GalR3 antag conf	CNG parental
CCOC(=O)[C@]12CCCC=C1N(Cc1ccco1)C(=O)[C@H](CC(=O)N1CCOCC1)C2	nt	nt	nt	nt	nt	i	nt	nt
CCOc1ccccc1OCC(=O)N/N=C(\C)Cc1ccc(OC)cc1	i	nt	i	i	i	22.4	i	i
O=C(/C=C/c1cn(-c2ccccc2)nc1-c1cccnc1)N1CCCC1	i	i	i	nt	i	i	nt	nt
COc1ccc(/C=C2\Sc3ccc(C(=O)N4CCN(Cc5ccccc5)CC4)cc3N(C)C2=O)cc1OC	i	nt	i	i	i	60	106	i
O=S(=O)(NCc1ccncc1)c1ccc(Br)s1	i	i	i	i	i	105	116	i
O=C(Nc1cccnc1)c1ccc(-c2ccc(Cl)cc2)o1	i	i	i	i	i	i	nt	nt
CCN(C1CCCCC1)S(=O)(=O)c1ccc(S(=O)(=O)NCc2ccncc2)cc1	i	nt	i	i	i	16	49	i
CC1(C)CC(=O)C=C(c2ccc(COC(=O)C(c3ccccc3)c3ccccc3)cc2)C1=O	i	i	i	nt	nt	i	nt	nt
COc1ccc(-c2c(C(=O)c3ccccc3)[nH]c(N)c2C(=O)NCCc2c[nH]c3ccccc23)cc1	nt	nt	nt	nt	nt	i	nt	nt
COc1ccc(OCCOC(=O)c2[nH]c(C)c(C(C)=O)c2C)cc1	i	i	i	i	i	15.6	i	i
Cc1ccc(S(=O)(=O)Nc2ccccc2C(=O)Nc2nc(-c3ccc(F)cc3)cs2)cc1	i	nt	i	i	i	90.1	114.1	i
COC(=O)C[C@@H]1C=C[C@H](NC(=O)Cc2ccccn2)[C@@H](CO)O1	nt	nt	nt	nt	nt	i	nt	nt
COc1cccc(-n2c(C)c(C(C)=O)c(C(C)=O)c2C)c1	i	i	i	i	i	15	i	i
CC(C)Oc1ccc(F)cc1-c1cc(C(=O)NCc2cccs2)[nH]n1	i	i	i	nt	nt	23	i	i
COC(=O)c1cc2c(c3c4cc(OC)ccc4n(S(=O)(=O)c4ccccc4)c13)C(=O)N(C)C2	nt	nt	nt	nt	nt	i	nt	nt
CC(C)(C)C(c1nc2ccccc2[nH]1)n1c(-c2cc(Cl)cc(Cl)c2)nc2ccccc21 (stereo not given)	nt	nt	nt	nt	nt	i	nt	nt
Cc1cc(C)nc(SCc2cn3c(C)cccc3n2)n1	i	i	i	i	i	i	nt	nt
COC(=O)c1ccc2nc(-c3ccc(OC)c(OC)c3)c(Cc3ccccc3C(F)(F)F)n2c1	nt	nt	nt	nt	nt	i	nt	nt
Cc1ccc(C2c3c(n[nH]c3C(C)C)C(=O)N2c2ccccc2)cc1 (stereo not given)	nt	nt	nt	nt	nt	i	nt	nt
O=C(Nc1ccccc1Cc1ccccc1)c1ccccc1NS(=O)(=O)c1ccc(Cl)s1	i	nt	i	i	?	96	104	i
O=C(O)c1ccc(N=NNc2cccc([N+](=O)[O-])c2)cc1	i	nt	i	i	i	i	nt	nt
Cc1ccnc(SCC(=O)Nc2sc3c(c2C#N)CCCC3)n1	i	i	i	i	i	43	95	i
COc1ccc(/C=N/NC(=O)C(C)Sc2ccccn2)cc1[N+](=O)[O-] (stereo not given)	i	i	i	i	i	19	i	i
COc1ccc(CCNC(=O)c2cccnc2SC)cc1	i	i	i	i	i	12.8	26.5	i
COc1ccc(C(=O)Nc2ccc(S(=O)(=O)N3CCc4ccccc43)cc2)cc1	i	nt	i	i	i	30	86	i
SMILES	MC4R barr agon	TAG inh	MC4R antag cAMP	Efflux pump inh	Calb FLC	GalR3 antag	GalR3 antag conf	CNG parental
CC(C)NC(=O)C1(C)CN(S(C)(=O)=O)CC(=O)N1Cc1cccs1 (stereo not given)	nt	nt	nt	nt	nt	i	nt	nt
COc1ccc(CNC(=O)CN(C(=O)CCC(=O)Nc2ccccn2)c2cccc(C)c2)cc1	i	i	i	i	i	13	30	1.3
N#Cc1c(N)nc2c3c(sc(=N)c2c1N)NC(=O)CC3c1ccccc1 (stereo not given)	i	i	i	i	i	21.9	24.7	i
CN1CCN(C(=O)c2ccccc2[N+](=O)[O-])CC1	i	i	i	i	i	i	nt	nt
O=C(COc1cccc(Cl)c1Cl)Nc1ccc2c(c1)CCC2	i	nt	i	i	i	i	nt	nt
Cc1cc(C)n(CCNS(=O)(=O)c2ccc(C)c(C)c2)n1	i	nt	i	i	i	i	nt	nt
CCC(=O)N1CCCC(C)(C(=O)NS(=O)(=O)c2ccccc2Cl)C1 (stereo not given)	i	i	i	nt	nt	i	nt	nt
O=C(COC(=O)c1c(F)cccc1F)Nc1ccc2[nH]c(=O)[nH]c2c1	i	nt	i	i	i	i	nt	nt
O=C(CNCc1ccc(F)cc1)Nc1ccccc1[N+](=O)[O-]	i	i	i	i	i	24	i	i
FC(F)(F)c1ccc(/C=N/NC(=S)NC2CCCCC2)cc1	i	i	i	i	i	i	nt	nt
O=C(C(=O)N1CCN(c2ccc(F)cc2)CC1)N1CCCCC1	i	i	i	i	i	18	i	i
CCOC(=O)CNC(=O)CNC(=O)c1ccc(OCC(C)C)cc1	i	nt	i	i	i	86	i	i
Cn1c(CN2CCCCC2)nc2cc(NC(=O)c3ccccc3)ccc21	i	nt	i	i	i	i	nt	nt
O=C1C(CN2CCCC2)CCCC1CN1CCCC1 (stereo not given)	i	i	i	nt	nt	15	i	i
CC(C)CC(c1nnnn1C(C)C)N1CCN(c2ccccc2)CC1 (stereo not given)	i	nt	i	i	i	nt	i	6.9
COC(=O)C1=C(C)N(Cc2ccccc2C(F)(F)F)C(=NCc2ccccc2)NC1CCc1ccccc1 (stereo not given)	nt	nt	nt	nt	nt	i	nt	nt
Cc1cc(Br)c(S(=O)(=O)NCc2ccncc2)cc1C	i	i	i	i	i	101	105	i
Cc1cc(F)ccc1-c1cc(C(=O)NC(C)C)[nH]n1	i	i	i	nt	nt	i	nt	nt
COc1cccc(-c2cc(C(=O)Nc3ccncc3)c3ccccc3n2)c1	i	i	i	i	i	i	nt	nt
c1cncc(-c2nnc3sc(C4CCCCC4)nn23)c1	i	nt	i	i	i	nt	i	i
